Results: ChEMBL document CHEMBL4350956, “Paired Utility of Aza-Amino Acyl Proline and Indolizidinone Amino Acid Residues for Peptide Mimicry: Conception of Prostaglandin F2α Receptor Allosteric Modulators That Delay Preterm Birth” (J Med Chem, 2019)
Activity calls are given as the source filed them. The calls are words filed in the database; no cut-off is given here. Non-standard residues stand in square brackets, D forms with d. Residues, ends and D or L forms follow the SMILES beside them. *: point of attachment. Pro(trans-4-F) = O=C(O)[C@@H]1C[C@@H](F)CN1; Pro(cis-4-F) = O=C(O)[C@@H]1C[C@H](F)CN1; Pro(4R-NH2) = N[C@H]1CN[C@H](C(=O)O)C1; 3Pal = N[C@@H](Cc1cccnc1)C(=O)O; β3hF = N[C@H](CC(=O)O)Cc1ccccc1; PhAc = O=C(Cc1ccccc1)*; azaGly = NNC(=O)O

Tests used:
[1] = target: Prostaglandin F2-alpha receptor (Mus musculus) (UniProt P43117); test: Allosteric modulator activity at prostaglandin F2alpha receptor in CD-1 mouse myometrial strips assessed as inhibition of PGF2alpha- induced contraction at 1 uM pre-incubated for 20 mins followed by PGF2alpha challenge
Prostaglandin F2-alpha receptor (Mus musculus), sequence (P43117 whole entry): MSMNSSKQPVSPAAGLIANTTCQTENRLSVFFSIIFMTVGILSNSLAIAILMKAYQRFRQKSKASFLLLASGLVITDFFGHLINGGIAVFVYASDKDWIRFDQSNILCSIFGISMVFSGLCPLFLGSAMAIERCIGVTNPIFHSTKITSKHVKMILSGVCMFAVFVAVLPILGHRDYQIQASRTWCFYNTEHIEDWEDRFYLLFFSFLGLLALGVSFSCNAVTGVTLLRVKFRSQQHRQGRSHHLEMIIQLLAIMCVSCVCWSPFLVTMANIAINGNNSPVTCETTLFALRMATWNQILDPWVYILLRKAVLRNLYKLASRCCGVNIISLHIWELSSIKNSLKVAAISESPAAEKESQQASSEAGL
How it was run: (§1)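 Myometrial strips; baseline taken as mean tension of spontaneous contractions at start. Pretreated 20 min with modulator, then PGF2α challenge. Tension rise computed as […], X = PGF2α-induced change in mean tension (g), Y = initial reference response (g). % inhibition = (A-B)/A, A without and B with pretreatment. 5 experiments per group; means ± SEM.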

[2] = target: Prostaglandin F2-alpha receptor (Mus musculus) (UniProt P43117); test: Allosteric modulator activity at prostaglandin F2alpha receptor in CD-1 mouse myometrial strips assessed as inhibition of PGF2alpha- induced contraction at 10 uM pre-incubated for 20 mins followed by PGF2alpha challenge; how it was run: as §1
[3] = Solubility of the compound; assay type: physicochemical
[4] = tested on: Mus musculus; test: Suppression of LPS-induced premature delivery in Timed-pregnant CD-1 mouse assessed as inhibition of LPS-induced myometrial contraction by measuring percentage of animals delivering at 20 mg administered subcutaneously followed by 0.1 mg, ip bolus injection on day 16 prior to LPS challenge and measured on day 17; assay type: functional; design: scale not given: the % may be the effect or the level left
How it was run: (§2)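 Pregnant mice given LPS (E. coli endotoxin) intraperitoneally on gestational day 16. Test agent 20 mg/kg/day, started on day 16, before LPS; controls received saline. Delivery scored as percentage of animals delivered at 12, 15–24, 24–48 and 72 h after LPS. Average delivery time after LPS also recorded. 5–6 animals per treated group; n=10 for saline controls.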

[5] = tested on: Mus musculus; test: (§3) Suppression of LPS-induced premature delivery in Timed-pregnant CD-1 mouse assessed as inhibition of LPS-induced myometrial contraction at 20 mg administered subcutaneously followed by 0.1 mg, ip bolus injection on day 16 prior to LPS challenge and measured up to day 19; assay type: functional, organism-based; how it was run: as §2
[6] = tested on: Mus musculus; test: as §3, with “contraction by measuring time of delay in labor” for “contraction”, “(reference value: 12 hrs)” for “and measured up to day 19”; assay type: functional; how it was run: as §2
[7] = tested on: Mus musculus; test: Suppression of PGF2alpha-induced premature delivery in Timed-pregnant CD-1 mouse assessed as inhibition of PGFalpha-induced myometrial contraction by measuring time of delay in labor at 10 mg administered subcutaneously followed by 0.1 mg, ip bolus injection on day 16 prior to PGF2alpha challenge (reference value: 2 hrs); assay type: functional
[8] = species on record: Mus musculus; test: Inhibition of spontaneous myometrial contraction in CD-1 mouse assessed as decrease in mean tension at 10 uM; assay type: functional, tissue-based; conditions: Myometrium

| Compound | inhibition [1] | inhibition [2] | other results |
| --- | --- | --- | --- |
| O=C(O)C[C@H](Cc1ccccc1)NC(=O)[C@H](Cc1cccnc1)NC(=O)[C@@H]1CCCN1C(=O)N(Cc1c(F)c(F)c(F)c(F)c1F)NC(=O)Cc1ccccc1 | inactive | inactive | solubility [3]: Insoluble |
| O=C(O)C[C@H](Cc1ccccc1)NC(=O)[C@H](Cc1cccnc1)NC(=O)[C@@H]1CCCN1C(=O)N(Cc1ccccc1)NC(=O)Cc1ccccc1 | – | Active | Activity [4]: <20%; inhibition [5]: Active; Time [6]: 24 h |
| O=C(O)C[C@H](Cc1ccccc1)NC(=O)[C@H](Cc1cccnc1)NC(=O)[C@@H]1CCCN1C(=O)N(Cc1cn(-c2ccc([N+](=O)[O-])cc2)nn1)NC(=O)Cc1ccccc1 | inactive | inactive | solubility [3]: Insoluble |
| Cc1ccc(-n2cc(CN(NC(=O)Cc3ccccc3)C(=O)N3CCC[C@H]3C(=O)N[C@@H](Cc3cccnc3)C(=O)N[C@H](CC(=O)O)Cc3ccccc3)nn2)cc1 | inactive | inactive | – |
| O=C(O)C[C@H](Cc1ccccc1)NC(=O)[C@H](Cc1cccnc1)NC(=O)[C@@H]1CCC2=CC[C@H](NC(=O)Cc3ccccc3)C(=O)N21 | inactive | – | – |
| O=C(O)C[C@H](Cc1ccccc1)NC(=O)[C@H](Cc1cccnc1)NC(=O)[C@@H]1C[C@@H](O)CN1C(=O)N(Cc1ccccc1)NC(=O)Cc1ccccc1 | inactive | inactive | – |
| O=C(O)C[C@H](Cc1ccccc1)NC(=O)[C@H](Cc1cccnc1)NC(=O)[C@@H]1CC[C@@H]2CC[C@H](NC(=O)Cc3ccccc3)C(=O)N21 | – | – | Time [7]: ≤ 42 h |
| N[C@H]1C[C@@H](C(=O)N[C@@H](Cc2cccnc2)C(=O)N[C@H](CC(=O)O)Cc2ccccc2)N(C(=O)N(Cc2ccccc2)NC(=O)Cc2ccccc2)C1 | Active | Active | – |
| O=C(O)C[C@H](Cc1ccccc1)NC(=O)[C@H](Cc1cccnc1)NC(=O)[C@@H]1C[C@H](F)CN1C(=O)NNC(=O)Cc1ccccc1 (PhAc-[azaGly][Pro(cis-4-F)][3Pal][β3hF]-OH) | Active | Active | – |
| Nc1ccc(CC(=O)N[C@H]2CC[C@H]3CC[C@@H](C(=O)N[C@@H](Cc4cccnc4)C(=O)N[C@H](CC(=O)O)Cc4ccccc4)N3C2=O)cc1 | inactive | inactive | – |
| O=C(O)C[C@H](Cc1ccccc1)NC(=O)[C@H](Cc1cccnc1)NC(=O)[C@@H]1CCCN1C(=O)N(Cc1cn(-c2ccc(I)cc2)nn1)NC(=O)Cc1ccccc1 | inactive | inactive | – |
| Cc1ccc(CN(NC(=O)Cc2ccccc2)C(=O)N2CCC[C@H]2C(=O)N[C@@H](Cc2cccnc2)C(=O)N[C@H](CC(=O)O)Cc2ccccc2)cc1 | inactive | inactive | – |
| O=C(O)C[C@H](Cc1ccccc1)NC(=O)[C@H](Cc1cccnc1)NC(=O)[C@@H]1C[C@@H](F)CN1C(=O)NNC(=O)Cc1ccccc1 (PhAc-[azaGly][Pro(trans-4-F)][3Pal][β3hF]-OH) | inactive | inactive | – |
| O=C(O)C[C@H](Cc1ccccc1)NC(=O)[C@H](Cc1cccnc1)NC(=O)[C@@H]1CCCN1C(=O)NNC(=O)Cc1ccccc1 (PhAc-[azaGly]P[3Pal][β3hF]-OH) | – | – | Activity [4]: <20%; inhibition [5]: Active; Time [6]: 24 h |
| O=C(O)C[C@H](Cc1ccccc1)NC(=O)[C@H](Cc1cccnc1)NC(=O)[C@@H]1C[C@@H](F)CN1C(=O)N(Cc1ccccc1)NC(=O)Cc1ccccc1 | inactive | inactive | – |
| O=C(O)C[C@H](Cc1ccccc1)NC(=O)[C@H](Cc1cccnc1)NC(=O)[C@@H]1CC[C@H]2CC[C@H](NC(=O)Cc3ccccc3)C(=O)N21 | – | inactive | – |
| C#CCN(NC(=O)Cc1ccccc1)C(=O)N1C[C@@H](O)C[C@H]1C(=O)N[C@@H](Cc1cccnc1)C(=O)N[C@H](CC(=O)O)Cc1ccccc1 | inactive | inactive | – |
| [N-]=[N+]=Nc1ccc(CC(=O)N[C@H]2CC[C@H]3CC[C@@H](C(=O)N[C@@H](Cc4cccnc4)C(=O)N[C@H](CC(=O)O)Cc4ccccc4)N3C2=O)cc1 | inactive | inactive | – |
| C#CCN(NC(=O)Cc1ccccc1)C(=O)N1C[C@H](O)C[C@H]1C(=O)N[C@@H](Cc1cccnc1)C(=O)N[C@H](CC(=O)O)Cc1ccccc1 | Active | Active | – |
| O=C(O)C[C@H](Cc1ccccc1)NC(=O)[C@H](Cc1cccnc1)NC(=O)[C@@H]1CCCN1C(=O)N(Cc1cn(-c2ccc(F)cc2)nn1)NC(=O)Cc1ccccc1 | inactive | inactive | – |
| N#Cc1ccc(C2=C3CC[C@@H](C(=O)N[C@@H](Cc4cccnc4)C(=O)N[C@H](CC(=O)O)Cc4ccccc4)N3C(=O)[C@@H](NC(=O)Cc3ccccc3)C2)cc1 | inactive | inactive | – |

Continued, in another order:

| inhibition [1] | inhibition [2] | Compound | other results |
| --- | --- | --- | --- |
| inactive | inactive | COc1ccc(C2=C3CC[C@@H](C(=O)N[C@@H](Cc4cccnc4)C(=O)N[C@H](CC(=O)O)Cc4ccccc4)N3C(=O)[C@@H](NC(=O)Cc3ccccc3)C2)cc1 | – |
| Active | Active | O=C(O)C[C@H](Cc1ccccc1)NC(=O)[C@H](Cc1cccnc1)NC(=O)[C@@H]1CCC2=C(c3ccccc3)C[C@H](NC(=O)Cc3ccccc3)C(=O)N21 | – |
| inactive | inactive | O=C(O)C[C@H](Cc1ccccc1)NC(=O)[C@H](Cc1cccnc1)NC(=O)[C@@H]1CCCN1C(=O)N(CC#CCN1CCCCC1)NC(=O)Cc1ccccc1 | – |
| inactive | inactive | C#CCN(NC(=O)Cc1ccccc1)C(=O)N1C[C@@H](F)C[C@H]1C(=O)N[C@@H](Cc1cccnc1)C(=O)N[C@H](CC(=O)O)Cc1ccccc1 | – |
| inactive | inactive | O=C(O)C[C@H](Cc1ccccc1)NC(=O)[C@H](Cc1cccnc1)NC(=O)[C@@H]1CCCN1C(=O)N(Cc1ccc([N+](=O)[O-])cc1)NC(=O)Cc1ccccc1 | – |
| inactive | inactive | O=C(O)C[C@H](Cc1ccccc1)NC(=O)[C@H](Cc1cccnc1)NC(=O)[C@@H]1C[C@H](F)CN1C(=O)N(Cc1ccccc1)NC(=O)Cc1ccccc1 | – |
| inactive | inactive | O=C(O)C[C@H](Cc1ccccc1)NC(=O)[C@H](Cc1cccnc1)NC(=O)[C@@H]1C[C@H](O)CN1C(=O)NNC(=O)Cc1ccccc1 | – |
| inactive | inactive | O=C(O)C[C@H](Cc1ccccc1)NC(=O)[C@H](Cc1cccnc1)NC(=O)[C@@H]1CCCN1C(=O)N(Cc1cn(-c2ccccc2)nn1)NC(=O)Cc1ccccc1 | – |
| inactive | inactive | O=C(O)C[C@H](Cc1ccccc1)NC(=O)[C@H](Cc1cccnc1)NC(=O)[C@@H]1C[C@@H](O)[C@H]2CC[C@H](NC(=O)Cc3ccccc3)C(=O)N21 | – |
| inactive | inactive | O=C(O)C[C@H](Cc1ccccc1)NC(=O)[C@H](Cc1cccnc1)NC(=O)[C@@H]1C[C@@H](O)CN1C(=O)NNC(=O)Cc1ccccc1 | – |
| inactive | inactive | O=C(O)C[C@H](Cc1ccccc1)NC(=O)[C@H](Cc1cccnc1)NC(=O)[C@@H]1CCCN1C(=O)N(Cc1c[nH]nn1)NC(=O)Cc1ccccc1 | – |
| inactive | inactive | C#CCN(NC(=O)Cc1ccccc1)C(=O)N1C[C@H](F)C[C@H]1C(=O)N[C@@H](Cc1cccnc1)C(=O)N[C@H](CC(=O)O)Cc1ccccc1 | – |
| inactive | inactive | O=C(O)C[C@H](Cc1ccccc1)NC(=O)[C@H](Cc1cccnc1)NC(=O)[C@@H]1CCC2=C(c3ccc(OC(F)(F)F)cc3)C[C@H](NC(=O)Cc3ccccc3)C(=O)N21 | inhibition [8]: Active |
| inactive | inactive | CN(C)CC#CCN(NC(=O)Cc1ccccc1)C(=O)N1CCC[C@H]1C(=O)N[C@@H](Cc1cccnc1)C(=O)N[C@H](CC(=O)O)Cc1ccccc1 | – |
| inactive | inactive | O=C(O)C[C@H](Cc1ccccc1)NC(=O)[C@H](Cc1cccnc1)NC(=O)[C@@H]1C[C@H](O)CN1C(=O)N(Cc1ccccc1)NC(=O)Cc1ccccc1 | – |
| Active | Active | N[C@@H]1C[C@@H](C(=O)N[C@@H](Cc2cccnc2)C(=O)N[C@H](CC(=O)O)Cc2ccccc2)N(C(=O)NNC(=O)Cc2ccccc2)C1 (PhAc-[azaGly][Pro(4R-NH2)][3Pal][β3hF]-OH) | – |
| inactive | inactive | O=C(O)C[C@H](Cc1ccccc1)NC(=O)[C@H](Cc1cccnc1)NC(=O)[C@@H]1C[C@H](O)[C@@H]2CC[C@H](NC(=O)Cc3ccccc3)C(=O)N12 | – |
